Laboratory results reported in ChEMBL document CHEMBL2163220 (J Med Chem, 2012).
Active and inactive are the calls of the source. The rule behind the calls is not given here.

Tests used:
PC-3 [1] = assay: Effect on in Maspin expression in human PC3 cells deficient in wild type androgen receptor at 5 uM by luciferase reporter gene assay; type: functional, cell-based
How it was run: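 PC-3 cells were transfected with maspin-luc, with or without cotransfected AR. Cells were exposed to DMSO vehicle or compound at 2.5 and 5 μM. Luciferase activity was measured in triplicate.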

LNCaP = assay: Reduction in androgen receptor protein expression in human LNCAP cells incubated for 24 hrs by Western blotting; type: functional, cell-based
How it was run: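 LNCaP cells in complete medium were exposed to DMSO or compound at 1, 2.5 and 5 μM for 24 h. Western blot measured AR, maspin, caspase-3 activation and PARP cleavage, with β-actin as loading control.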

[2] = molecular target: T1, Progesterone receptor (Homo sapiens) (UniProt P06401); assay: Agonist activity at progesterone receptor in human PC3 cells assessed as stimulation of receptor transactivation at 1 uM by luciferase reporter gene assay; type: functional, cell-based; details: PC-3
T1 sequence (whole entry): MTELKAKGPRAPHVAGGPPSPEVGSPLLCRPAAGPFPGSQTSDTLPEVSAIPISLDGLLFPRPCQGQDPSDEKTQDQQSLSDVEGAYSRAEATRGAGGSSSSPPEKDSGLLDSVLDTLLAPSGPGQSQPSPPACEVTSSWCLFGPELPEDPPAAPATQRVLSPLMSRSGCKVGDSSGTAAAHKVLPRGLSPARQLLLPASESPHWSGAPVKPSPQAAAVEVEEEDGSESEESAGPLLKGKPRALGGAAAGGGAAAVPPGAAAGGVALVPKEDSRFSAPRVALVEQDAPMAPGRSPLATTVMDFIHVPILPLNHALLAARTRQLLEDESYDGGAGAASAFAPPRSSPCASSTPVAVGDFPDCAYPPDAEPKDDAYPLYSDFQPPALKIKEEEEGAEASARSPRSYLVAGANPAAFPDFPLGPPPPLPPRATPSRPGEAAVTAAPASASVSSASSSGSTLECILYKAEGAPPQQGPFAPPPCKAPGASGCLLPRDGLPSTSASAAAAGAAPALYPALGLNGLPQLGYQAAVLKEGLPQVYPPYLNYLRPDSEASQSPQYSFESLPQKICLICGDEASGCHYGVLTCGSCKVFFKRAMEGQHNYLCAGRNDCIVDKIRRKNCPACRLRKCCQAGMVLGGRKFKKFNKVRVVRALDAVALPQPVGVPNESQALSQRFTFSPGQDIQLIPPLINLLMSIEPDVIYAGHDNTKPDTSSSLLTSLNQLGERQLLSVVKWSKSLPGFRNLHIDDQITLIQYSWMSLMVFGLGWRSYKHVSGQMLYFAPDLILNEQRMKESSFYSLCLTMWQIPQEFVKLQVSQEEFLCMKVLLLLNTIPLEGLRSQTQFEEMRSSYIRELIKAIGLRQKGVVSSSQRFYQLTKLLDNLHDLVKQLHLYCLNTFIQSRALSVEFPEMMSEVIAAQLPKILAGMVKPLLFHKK
How it was run: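 PC-3 cells lack detectable PR, so they were cotransfected with a PR expression plasmid and the MMTV-luc reporter. Compound tested at 1 μM, alone or against transactivation induced by 10 nM R5020. Read-out was luciferase reporter activity.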

PC-3 [3] = assay: Agonist activity at androgen receptor T887A mutant expressed in human PC3 cells assessed as stimulation of receptor transactivation at 0.1 to 1 uM by luciferase reporter gene assay; type: functional, cell-based
How it was run: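 Full-length wild-type or mutant AR plasmid transiently transfected into PC-3 cells with MMTV-luc and Renilla luciferase reporters. Cells treated with DMSO vehicle or compound at 0.1 and 1 μM, alone or with 0.1 nM DHT. Luciferase read as relative luciferase units. Run in triplicate.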

[4] = molecular target: T2, Androgen receptor (Homo sapiens) (UniProt P10275); assay: Antagonist activity at androgen receptor in human LNCaP cells assessed as increase in Maspin promoter activity by luciferase reporter gene assay; type: functional, cell-based
T2 sequence (whole entry): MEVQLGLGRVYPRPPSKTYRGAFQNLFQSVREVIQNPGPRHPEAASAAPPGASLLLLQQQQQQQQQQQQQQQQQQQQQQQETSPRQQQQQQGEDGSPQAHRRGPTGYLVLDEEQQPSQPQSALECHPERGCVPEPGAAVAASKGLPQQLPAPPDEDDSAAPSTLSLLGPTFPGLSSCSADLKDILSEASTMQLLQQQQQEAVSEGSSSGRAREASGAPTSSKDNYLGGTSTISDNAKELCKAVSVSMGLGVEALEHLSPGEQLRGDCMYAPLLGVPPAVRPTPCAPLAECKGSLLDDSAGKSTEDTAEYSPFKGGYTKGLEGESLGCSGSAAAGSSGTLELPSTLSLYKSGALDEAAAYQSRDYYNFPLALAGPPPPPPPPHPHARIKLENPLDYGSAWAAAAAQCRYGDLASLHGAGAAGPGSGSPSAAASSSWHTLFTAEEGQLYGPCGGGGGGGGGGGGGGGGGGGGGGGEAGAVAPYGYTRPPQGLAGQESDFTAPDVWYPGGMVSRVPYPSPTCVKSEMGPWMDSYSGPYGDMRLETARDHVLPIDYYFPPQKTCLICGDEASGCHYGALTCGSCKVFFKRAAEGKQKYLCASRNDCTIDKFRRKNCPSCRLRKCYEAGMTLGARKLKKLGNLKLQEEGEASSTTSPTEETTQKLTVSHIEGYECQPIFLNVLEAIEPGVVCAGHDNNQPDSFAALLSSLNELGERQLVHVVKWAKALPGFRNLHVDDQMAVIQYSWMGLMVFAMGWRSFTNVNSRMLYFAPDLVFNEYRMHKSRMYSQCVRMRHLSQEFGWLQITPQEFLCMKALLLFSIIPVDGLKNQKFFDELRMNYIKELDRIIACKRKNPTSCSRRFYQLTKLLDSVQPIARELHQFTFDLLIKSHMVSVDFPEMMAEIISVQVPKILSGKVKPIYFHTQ
How it was run: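 LNCaP cells carrying a maspin promoter-luciferase reporter were treated with compound and read by luciferase activity, in triplicate.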

[5] = molecular target: T2, Androgen receptor (Homo sapiens); assay: Antagonist activity at androgen receptor in human LNCaP cells assessed as increase in Maspin expression incubated for 24 hrs in presence of DHT by RT-PCR
PC-3 [6] = assay: Cytotoxicity against human PC3 cells incubated for 72 hrs by MTT assay; type: functional, cell-based; details: PC-3, 72 h
How it was run: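 MTT assay run across a panel of prostate cancer cell lines.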

Question: `Cc1coc2c1C(=O)C(=O)c1c-2ccc2c1CCCC2(C)C` [TANSHINONE IIA] was tested. Which Activity (PC-3 [1]) did it give?
Answer: inactive

Question: And the Activity (LNCaP)?
Answer: Dose-dependent effect

Question: What about the Activity [2] of the same compound?
Answer: inactive

Question: And the Activity (PC-3 [3])?
Answer: inactive

Question: What about the Activity [4] of the same compound?
Answer: Dose-dependent effect

Question: What about the Activity [5] of the same compound?
Answer: Dose-dependent effect

Question: What about the IC50 (PC-3 [6]) of the same compound?
Answer: 3.3 µM
